Laboratory results as given in ChEMBL document CHEMBL4837218, “Synthesis and in vitro antitumour activity of 4(R)-methyl-3-O-phosphonomethyl-α-l-threose nucleosides” (Eur J Med Chem, 2021).
Calls of active or inactive are those of the source. The rule behind the calls is not given here.

Assays:
[1] = test system: MDA-MB-231; assay: Induction of G2/M phase cell cycle arrest in human MDA-MB-231 cells assessed as decrease in p-cdc2 protein expression at 3 to 9 uM measured after 48 hrs by western blot analysis; assay type: functional, cell-based; conditions: dose 3-9 µM
Summary of the method: (§1)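 Cells exposed to graded concentrations for 48 h, then proteins extracted. Run on SDS-PAGE (5–15% gels) and transferred to nitrocellulose. Blocked 2 h in 5% nonfat milk in PBS/0.1% Tween 20, primary antibody overnight at 4 °C, biotin-conjugated secondary 1 h. Visualized on X-ray film with densitometric quantitation; three independent experiments.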

[2] = test system: MCF7; assay: Induction of G2/M phase cell cycle arrest in human MCF7 cells assessed as upregulation of p-cdc25c at ser216 residue protein expression at 4 uM measured after 48 hrs by western blot analysis; assay type: functional, cell-based; summary of the method: as §1
[3] = test system: MDA-MB-231; assay: Induction of apoptosis in human MDA-MB-231 cells assessed as late apoptotic cells at 6 uM measured after 48 hrs by Annexin V-FITC/propidium iodide staining based flow cytometric analysis (reference value: 0.3%); assay type: functional
[4] = test system: MCF7; assay: Induction of mitochondrial membrane potential loss in human MCF7 cells assessed as green fluorescence intensity at 1 uM measured after 48 hrs by JC1 staining-based flow cytometry analysis (reference value: 8.1 %); assay type: functional
[5] = test system: MCF7; assay: Cell cycle arrest in human MCF7 cells assessed as accumulation at G2/M phase at 1 uM measured after 48 hrs by propidium iodide staining based flow cytometry (reference value: 0.01 %); assay type: functional
[6] = test system: MDA-MB-231; assay: Inhibition of PI3K/AKT signalling pathway in human MDA-MB-231 cells assessed as downregulation of AKT phosphorylation at Ser473 residue at 3 to 9 uM measured after 48 hrs by Western blot analysis; assay type: cell-based; conditions: dose 3-9 µM
Summary of the method: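 After 48 h exposure to compound at several concentrations, cells collected and proteins extracted. SDS-PAGE on 5–15% gels, transfer to nitrocellulose, blocking 2 h in 5% nonfat milk in PBS/0.1% Tween 20, primary antibodies overnight at 4 °C, biotin-conjugated secondary 1 h. Detection on X-ray film; band densitometry.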

[7] = test system: MDA-MB-231; assay: Induction of apoptosis in human MDA-MB-231 cells assessed as increase in cleaved PARP protein expression at 9 uM measured after 48 hrs in presence of cdc25c inhibitor, NSC663284 by western blot analysis; assay type: functional, cell-based
Summary of the method: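 Four arms per cell line: untreated, test compound, 0.3 µM NSC663284 alone, and combination. Proteins harvested after 48 h and resolved by SDS-PAGE on 5–15% gels, transferred to nitrocellulose. Blocked 2 h in milk/PBS-Tween, primary antibodies overnight at 4 °C, biotin-conjugated secondary. Read on X-ray film with densitometry.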

[8] = test system: MDA-MB-231; assay: Antiproliferative activity against human MDA-MB-231 cells assessed as growth inhibition measured after 72 hrs by MTT assay; assay type: functional, cell-based; conditions: MDA-MB-231, 72 h
Summary of the method: (§2)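 Cells seeded at 3000 exponentially growing cells/well and incubated 12 h at 37 °C. Medium then replaced with fresh medium containing graded compound concentrations for 72 h; 5-FU positive control. MTT (5 mg/mL solution) added for 4 h, formazan dissolved in DMSO, absorbance read at 570 nm (reference 630 nm). Relative percentage inhibition of viable cells calculated; IC50 reported as mean ± standard deviation.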

[9] = test system: MDA-MB-231; assay: Induction of apoptosis in human MDA-MB-231 cells assessed as decrease in Mcl-1 protein expression at 3 to 9 uM measured after 48 hrs by western blot analysis; assay type: functional, cell-based; conditions: dose 3-9 µM
Summary of the method: (§3)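 MCF-7 and MDA-MB-231 breast cancer cells treated 48 h with a concentration series, then lysed for protein. SDS-PAGE on 5–15% gels, transfer to nitrocellulose. Blocked 2 h in 5% nonfat milk/PBS-0.1% Tween 20, primary antibodies overnight at 4 °C, biotin-conjugated secondary 1 h. X-ray film detection with densitometric quantification.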

[10] = test system: MCF7; assay: Induction of DNA damage in human MCF7 cells assessed as increase in ATM protein expression at 1 to 4 uM measured after 48 hrs by western blot analysis; assay type: functional, cell-based; conditions: dose 1-4 µM; summary of the method: as §1
[11] = test system: MDA-MB-231; assay: Induction of apoptosis in human MDA-MB-231 cells assessed as increase in Noxa protein expression at 3 to 9 uM measured after 48 hrs by western blot analysis; assay type: functional, cell-based; conditions: dose 3-9 µM; summary of the method: as §3
[12] = test system: MDA-MB-231; assay: Cell cycle arrest in human MDA-MB-231 cells assessed as accumulation of cells at G2/M phase at 9 uM in presence of cdc25c inhibitor, NSC663284 measured after 48 hrs by PI staining based flow cytometry; assay type: functional
Summary of the method: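 Four arms (untreated, test compound alone, 0.3 NSC663284 alone, combination) applied to cells for 48 h. Cells were fixed in 70% ice-cold ethanol at 4 °C overnight and stained with RNase/PI for 30 min in the dark. G2/M fraction was read by flow cytometry.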

[13] = test system: MCF7; assay: Induction of apoptosis in human MCF7 cells assessed as increase in cleaved PARP protein expression at 1 to 4 uM measured after 48 hrs by western blot analysis; assay type: functional, cell-based; conditions: dose 1-4 µM; summary of the method: as §3
[14] = test system: MCF7; assay: Cell cycle arrest in human MCF7 cells assessed as accumulation at S phase at 2 uM measured after 48 hrs by propidium iodide staining based flow cytometry (reference value: 25.34 %); assay type: functional
[15] = test system: MCF7; assay: Induction of apoptosis in human MCF7 cells assessed as late apoptotic cells at 2 uM measured after 48 hrs by Annexin V-FITC/propidium iodide staining based flow cytometric analysis (reference value: 0.6 %); assay type: functional
[16] = test system: HeLa; assay: Anticancer activity against human HeLa cells assessed as inhibition of cell growth measured after 72 hrs by MTT assay; assay type: functional, cell-based; summary of the method: as §2
[17] = test system: MDA-MB-231; assay: Induction of apoptosis in human MDA-MB-231 cells assessed as early apoptotic cells at 3 uM measured after 48 hrs by Annexin V-FITC/propidium iodide staining based flow cytometric analysis (reference value: 1%); assay type: functional
[18] = test system: MCF7; assay: Induction of apoptosis in human MCF7 cells assessed as early apoptotic cells at 1 uM measured after 48 hrs by Annexin V-FITC/propidium iodide staining based flow cytometric analysis (reference value: 3 %); assay type: functional

For `C[C@H]1O[C@@H](n2cnc3c(N)nc(F)nc32)[C@H](O)[C@H]1OCP(=O)([O-])[O-].[Na+].[Na+]`, which Activity [1] is on record?
Its Activity is “Active”.

And the Activity [2]?
Its Activity is “Active”.

And the Activity [3]?
Its Activity is 18.8%.

And the Activity [4]?
The Activity was 9.1%.

What about the Activity [5] of the same molecule?
The Activity was 16.26%.

And the inhibition [6]?
Its inhibition is “Active”.

What about the Activity [7] of the same molecule?
The Activity was “inactive”.

And the IC50 [8]?
The IC50 was 0.391 µM.

And the Activity [9]?
Its Activity is “Active”.

And the Activity [10]?
Its Activity is “Active”.

What about the Activity [11] of the same molecule?
Its Activity is “Active”.

What about the Activity [12] of the same molecule?
Its Activity is “inactive”.

What about the Activity [13] of the same molecule?
Its Activity is “Active”.

What about the Activity [14] of the same molecule?
The Activity was 38.69%.

What about the Activity [15] of the same molecule?
The Activity was 6.5%.

What about the IC50 [16] of the same molecule?
Its IC50 is 6.2 µM.

What about the Activity [17] of the same molecule?
Its Activity is 14.5%.

And the Activity [18]?
Its Activity is 15.5%.
